In ChEMBL document CHEMBL1153829, “Exploiting chemical libraries, structure, and genomics in the search for kinase inhibitors” (Science, 1998):
Active and inactive are the calls of the source. No cut-off for these calls is given here.

What was measured:
Saccharomyces cerevisiae [1] = experiment: Induction of YPR184W gene expression in delta snq2, delta pdr5 and delta erg6 knock out yeast YRP1 at 25 µM after 2 hrs by high-density oligonucleotide array; assay type: functional, organism-based
Procedure, shortened: (§1)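 Drug-sensitized yeast strain grown to late logarithmic phase, then exposed to 25 μM inhibitor for 2 h. Polyadenylated mRNA was isolated and converted to biotin-labeled cRNA, which was hybridized to a set of four arrays carrying over 260,000 25-nucleotide oligomers. Transcripts changing more than twofold were scored, from triplicate hybridizations in each of two independent experiments.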

Saccharomyces cerevisiae [2] = experiment: Effect on HTA1 gene expression in delta snq2, delta pdr5 and delta erg6 knock out yeast YRP1 bearing cdc28-4 mutant allele assessed as change in mRNA level at 25 µM after 2 hrs by high-density oligonucleotide array; assay type: functional, organism-based
Saccharomyces cerevisiae [3] = experiment: Upregulation of HSP26 gene expression in delta snq2, delta pdr5 and delta erg6 knock out yeast YRP1 at 25 µM after 2 hrs by high-density oligonucleotide array; assay type: functional, organism-based; procedure, shortened: as §1
Saccharomyces cerevisiae [4] = experiment: Effect on ACH1 gene expression in delta snq2, delta pdr5 and delta erg6 knock out yeast YRP1 bearing cdc28-4 mutant allele assessed as change in mRNA level at 25 µM after 2 hrs by high-density oligonucleotide array; assay type: functional, organism-based; settings: 25 M
Saccharomyces cerevisiae [5] = experiment: Upregulation of YER150w gene expression in delta snq2, delta pdr5 and delta erg6 knock out yeast YRP1 at 25 µM after 2 hrs by high-density oligonucleotide array; assay type: functional, organism-based; settings: 25 M; procedure, shortened: as §1
Saccharomyces cerevisiae [6] = experiment: Effect on YGL121C gene expression in delta snq2, delta pdr5 and delta erg6 knock out yeast YRP1 bearing cdc28-4 mutant allele assessed as change in mRNA level at 25 µM after 2 hrs by high-density oligonucleotide array; assay type: functional, organism-based; settings: 25 M
Saccharomyces cerevisiae [7] = experiment: Downregulation of HTB2 mRNA expression in delta snq2, delta pdr5 and delta erg6 knock out yeast YRP1 at 25 µM after 2 hrs by high-density oligonucleotide array; assay type: functional, organism-based; settings: 25 M
Procedure, shortened: (§2)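 Drug-sensitized S. cerevisiae cultures grown to late logarithmic phase, then exposed to 25 μM inhibitor for 2 h. Polyadenylated mRNA isolated, converted to biotin-labeled cRNA and hybridized to a set of four high-density arrays carrying more than 260,000 25-nucleotide oligomers. Transcripts scored as changed when they shifted more than twofold in triplicate hybridizations for each of two independent experiments.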

Saccharomyces cerevisiae [8] = experiment: Effect on YKL071W gene expression in delta snq2, delta pdr5 and delta erg6 knock out yeast YRP1 bearing cdc28-4 mutant allele assessed as change in mRNA level at 25 µM after 2 hrs by high-density oligonucleotide array; assay type: functional, organism-based
Saccharomyces cerevisiae [9] = experiment: Effect on PGM2 gene expression in delta snq2, delta pdr5 and delta erg6 knock out yeast YRP1 assessed as change in mRNA level at 25 µM after 2 hrs by high-density oligonucleotide array; assay type: functional, organism-based; settings: 25 M; procedure, shortened: as §2
Saccharomyces cerevisiae [10] = experiment: Effect on YGL179C gene expression in delta snq2, delta pdr5 and delta erg6 knock out yeast YRP1 assessed as change in mRNA level at 25 µM after 2 hrs by high-density oligonucleotide array; assay type: functional, organism-based; settings: 25 M; procedure, shortened: as §2
Saccharomyces cerevisiae [11] = experiment: Increase in CTT1 mRNA level in delta snq2, delta pdr5 and delta erg6 knock out yeast YRP1 at 25 µM after 2 hrs by high-density oligonucleotide array; assay type: functional, organism-based; settings: 25 M; procedure, shortened: as §2
Saccharomyces cerevisiae [12] = experiment: Increase in YBR296c mRNA level in delta snq2, delta pdr5 and delta erg6 knock out yeast YRP1 at 25 µM after 2 hrs by high-density oligonucleotide array; assay type: functional, organism-based; settings: 25 M; procedure, shortened: as §2
Saccharomyces cerevisiae [13] = experiment: Effect on YDR281C gene expression in delta snq2, delta pdr5 and delta erg6 knock out yeast YRP1 bearing cdc28-4 mutant allele assessed as change in mRNA level at 25 µM after 2 hrs by high-density oligonucleotide array; assay type: functional, organism-based
Saccharomyces cerevisiae [14] = experiment: Upregulation of INO1 gene expression in delta snq2, delta pdr5 and delta erg6 knock out yeast YRP1 at 25 µM after 2 hrs by high-density oligonucleotide array; assay type: functional, organism-based; settings: 25 M; procedure, shortened: as §1
Saccharomyces cerevisiae [15] = experiment: Increase in PHO5 mRNA level in delta snq2, delta pdr5 and delta erg6 knock out yeast YRP1 at 25 µM after 2 hrs by high-density oligonucleotide array; assay type: functional, organism-based; procedure, shortened: as §2
Saccharomyces cerevisiae [16] = experiment: Effect on ZMS1 gene expression in delta snq2, delta pdr5 and delta erg6 knock out yeast YRP1 bearing cdc28-4 mutant allele assessed as change in mRNA level at 25 µM after 2 hrs by high-density oligonucleotide array; assay type: functional, organism-based; settings: 25 M
Saccharomyces cerevisiae [17] = experiment: Effect on CTS1 gene expression in delta snq2, delta pdr5 and delta erg6 knock out yeast YRP1 assessed as change in mRNA level at 25 µM after 2 hrs by high-density oligonucleotide array; assay type: functional, organism-based; settings: 25 M; procedure, shortened: as §2
Saccharomyces cerevisiae [18] = experiment: Effect on FAR1 gene expression in delta snq2, delta pdr5 and delta erg6 knock out yeast YRP1 assessed as change in mRNA level at 25 µM after 2 hrs by high-density oligonucleotide array; assay type: functional, organism-based; procedure, shortened: as §2
Saccharomyces cerevisiae [19] = experiment: Upregulation of HSP30 gene expression in delta snq2, delta pdr5 and delta erg6 knock out yeast YRP1 at 25 µM after 2 hrs by high-density oligonucleotide array; assay type: functional, organism-based; settings: 25 M; procedure, shortened: as §1
Saccharomyces cerevisiae [20] = experiment: Upregulation of PDR10 gene expression in delta snq2, delta pdr5 and delta erg6 knock out yeast YRP1 at 25 µM after 2 hrs by high-density oligonucleotide array; assay type: functional, organism-based; settings: 25 M; procedure, shortened: as §1
Saccharomyces cerevisiae [21] = experiment: Effect on YBR147w gene expression in delta snq2, delta pdr5 and delta erg6 knock out yeast YRP1 bearing cdc28-4 mutant allele assessed as change in mRNA level at 25 µM after 2 hrs by high-density oligonucleotide array; assay type: functional, organism-based
Saccharomyces cerevisiae [22] = experiment: Effect on YBR214w gene expression in delta snq2, delta pdr5 and delta erg6 knock out yeast YRP1 assessed as change in mRNA level at 25 µM after 2 hrs by high-density oligonucleotide array; assay type: functional, organism-based; procedure, shortened: as §2
Saccharomyces cerevisiae [23] = experiment: Increase in UB14 mRNA level in delta snq2, delta pdr5 and delta erg6 knock out yeast YRP1 at 25 µM after 2 hrs by high-density oligonucleotide array; assay type: functional, organism-based; procedure, shortened: as §2
Saccharomyces cerevisiae [24] = experiment: Induction of PCK1 gene expression in delta snq2, delta pdr5 and delta erg6 knock out yeast YRP1 at 25 µM after 2 hrs by high-density oligonucleotide array; assay type: functional, organism-based; settings: 25 M; procedure, shortened: as §1
Saccharomyces cerevisiae [25] = experiment: Decrease in RPL4A mRNA level in delta snq2, delta pdr5 and delta erg6 knock out yeast YRP1 at 25 µM after 2 hrs by high-density oligonucleotide array; assay type: functional; procedure, shortened: as §2
Saccharomyces cerevisiae [26] = experiment: Growth inhibition of delta snq2, delta pdr5 and delta erg6 knock out yeast YRP1 assessed as induction of uniform arrest morphology; assay type: functional, organism-based
Saccharomyces cerevisiae [27] = experiment: Effect on CYC3 gene expression in delta snq2, delta pdr5 and delta erg6 knock out yeast YRP1 bearing cdc28-4 mutant allele assessed as change in mRNA level at 25 µM after 2 hrs by high-density oligonucleotide array; assay type: functional, organism-based; settings: 25 M
Saccharomyces cerevisiae [28] = experiment: Effect on YOL155C gene expression in delta snq2, delta pdr5 and delta erg6 knock out yeast YRP1 bearing cdc28-4 mutant allele assessed as change in mRNA level at 25 µM after 2 hrs by high-density oligonucleotide array; assay type: functional, organism-based
Saccharomyces cerevisiae [29] = experiment: Induction of HXT5 gene expression in delta snq2, delta pdr5 and delta erg6 knock out yeast YRP1 at 25 µM after 2 hrs by high-density oligonucleotide array; assay type: functional, organism-based; procedure, shortened: as §1
Saccharomyces cerevisiae [30] = experiment: Downregulation of HTA2 mRNA expression in delta snq2, delta pdr5 and delta erg6 knock out yeast YRP1 at 25 µM after 2 hrs by high-density oligonucleotide array; assay type: functional, organism-based; procedure, shortened: as §2
Saccharomyces cerevisiae [31] = experiment: Effect on YGR043C gene expression in delta snq2, delta pdr5 and delta erg6 knock out yeast YRP1 assessed as change in mRNA level at 25 µM after 2 hrs by high-density oligonucleotide array; assay type: functional, organism-based; procedure, shortened: as §2
Saccharomyces cerevisiae [32] = experiment: Upregulation of SSE2 gene expression in delta snq2, delta pdr5 and delta erg6 knock out yeast YRP1 at 25 µM after 2 hrs by high-density oligonucleotide array; assay type: functional, organism-based; settings: 25 M; procedure, shortened: as §1

| Structure (SMILES) | Activity (Saccharomyces cerevisiae [1]) | Activity (Saccharomyces cerevisiae [2]) | Activity (Saccharomyces cerevisiae [3]) | Activity (Saccharomyces cerevisiae [4]) | Activity (Saccharomyces cerevisiae [5]) | Activity (Saccharomyces cerevisiae [6]) | Activity (Saccharomyces cerevisiae [7]) | Activity (Saccharomyces cerevisiae [8]) | Activity (Saccharomyces cerevisiae [9]) | Activity (Saccharomyces cerevisiae [10]) | Activity (Saccharomyces cerevisiae [11]) | Activity (Saccharomyces cerevisiae [12]) | Activity (Saccharomyces cerevisiae [13]) | Activity (Saccharomyces cerevisiae [14]) | Activity (Saccharomyces cerevisiae [15]) | Activity (Saccharomyces cerevisiae [16]) | Activity (Saccharomyces cerevisiae [17]) | Activity (Saccharomyces cerevisiae [18]) | Activity (Saccharomyces cerevisiae [19]) | Activity (Saccharomyces cerevisiae [20]) | further results |
| --- | --- | --- | --- | --- | --- | --- | --- | --- | --- | --- | --- | --- | --- | --- | --- | --- | --- | --- | --- | --- | --- |
| CC(C)n1cnc2/c(=N/c3cccc(Cl)c3)nc(NCCO)[nH]c21 | Active | Active | Active | Active | Active | Active | Active | Active | Active | Active | Active | Active | Active | Active | Active | Active | Active | Active | Active | Active | Activity (Saccharomyces cerevisiae [21]): Active; Activity (Saccharomyces cerevisiae [22]): Active; Activity (Saccharomyces cerevisiae [23]): Active; Activity (Saccharomyces cerevisiae [24]): Active; fold change (FC) (Saccharomyces cerevisiae [25]): 3; Activity (Saccharomyces cerevisiae [26]): inactive; Activity (Saccharomyces cerevisiae [27]): Active; Activity (Saccharomyces cerevisiae [28]): Active; Activity (Saccharomyces cerevisiae [29]): Active; Activity (Saccharomyces cerevisiae [30]): Active; Activity (Saccharomyces cerevisiae [31]): Active; Activity (Saccharomyces cerevisiae [32]): Active |
| CN1CC[C@H](c2c(O)cc(O)c3c(=O)cc(-c4ccccc4Cl)oc23)[C@H](O)C1 [ALVOCIDIB] | Active | Active | Active | Active | Active | Active | Active | Active | Active | Active | Active | Active | Active | Active | Active | Active | Active | Active | Active | Active | Activity (Saccharomyces cerevisiae [21]): Active; Activity (Saccharomyces cerevisiae [22]): Active; Activity (Saccharomyces cerevisiae [23]): Active; Activity (Saccharomyces cerevisiae [24]): Active; fold change (FC) (Saccharomyces cerevisiae [25]): 3; Activity (Saccharomyces cerevisiae [26]): inactive; Activity (Saccharomyces cerevisiae [27]): Active; Activity (Saccharomyces cerevisiae [28]): Active; Activity (Saccharomyces cerevisiae [29]): Active; Activity (Saccharomyces cerevisiae [30]): Active; Activity (Saccharomyces cerevisiae [31]): Active; Activity (Saccharomyces cerevisiae [32]): Active |
